Assay results reported in ChEMBL document CHEMBL4261485, “Towards the rational design of novel drugs based on solubility, partitioning/distribution, biomimetic permeability and biological activity exemplified by 1,2,4-thiadiazole derivatives” (Medchemcomm, 2017).
≈ marks a conversion by molar mass, not a printed value.

Assays:
Rattus norvegicus = species on record: Rattus norvegicus; assay: Modulation of glutamate receptor in synaptosomes of rat brain cortex assessed as change in glutamate-induced 45Ca2+ uptake (K43/21) after 5 mins by liquid scintillation counting method; type: subcellular; set-up: concentration or dose not given beside the values
How it was run: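 Cortical synaptosomes (P2 fraction) from 9–10-day-old rats suspended in HEPES buffer pH 7.4 (NaCl, KCl, glucose; protein 1.5–2 mg mL−1), final Ca2+ 1.25 mM. 45Ca2+ uptake stimulated with 200 μM glutamate, 5 min at […]; stopped by GF/B filtration and three cold-buffer washes; beta counting. Uptake = stimulated minus unstimulated label, % of control; triplicate.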

[1] = Thermodynamic solubility of compound in buffer at 298 +/- 0.1 K after 24 hrs by shake flask method; type: physicochemical; details: read-out: Therm_solubility
How it was run: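 Shake flask at 298 K (±0.1 K). Phosphate buffer pH 7.4 (I = 0.15 mol L−1) was stirred with solid for 24 h, an equilibration time chosen from kinetic plateau experiments. Aliquot was centrifuged 5 min at 298 K, then isothermally filtered (0.45 μm) and diluted. Concentration was read by UV spectrophotometry (200–400 nm). Value is the mean of at least three replicates.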

[2] = Permeability of compound at 5 mM using lipid layer at pH 7.4 at 298 K by spectrophotometric method; type: ADME; details: not told
[3] = Apparent permeability of compound at 5 mM using permeapad barrier at pH 7.4 at 298 K by spectrophotometric method; type: ADME; details: not told
How it was run: (§1)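 Franz diffusion cell at 298 K (±0.1 K). The donor (lower) chamber held 8 ml of drug solution, approximately 5 mM, in phosphate buffer saline (74 mM phosphate, pH 7.3–7.4, 280–290 mOsm with NaCl). The acceptor chamber held 1.5 ml buffer. Barrier was Permeapad or the support layer alone, without phospholipids. Cumulative permeated moles per barrier area were plotted against time in seconds. Replicates were at least triplicate, and Papp is the mean of the replicates.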

[4] = 1-octanol/buffer distribution co-efficient, log D of compound at pH 7.4 at 298 K after 24 hrs by shake flask method; type: physicochemical
How it was run: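 Shake flask. Buffer (pH 7.4) and 1-octanol were pre-saturated by vigorous mixing for 24 h at 298 K (±0.1 K) and then allowed to separate. Compound was dissolved in the buffer-saturated octanol as stock, then mixed with the octanol-saturated buffer for 24 h at 298 K. Both phases were quantified by UV spectrophotometry against calibration curves. D = Coct/Cbuf.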

[5] = Permeability of compound at 5 mM using support layer at pH 7.4 at 298 K by spectrophotometric method; type: ADME; details: not told; how it was run: as §1
[6] = 1-hexane/buffer partition co-efficient of compound in neutral form at pH 7.4 at 298 K after 24 hrs by shake flask method; type: physicochemical; details: pH 7.4, 24 h
[7] = 1-octanol/buffer partition co-efficient of compound in neutral form at pH 7.4 at 298 K after 24 hrs by shake flask method; type: physicochemical; details: pH 7.4, 24 h
[8] = 1-hexane/buffer distribution co-efficient, log D of compound at pH 7.4 at 298 K after 24 hrs by shake flask method; type: physicochemical; details: pH 7.4, 24 h

Compound | Activity (Rattus norvegicus) [%] | solubility thermodynamic at 24 h [1] [mM] | Papp at 5000 µM [2] [×10⁻⁶ cm/s] | Papp at 5000 µM [3] [×10⁻⁶ cm/s] | logD at 24 h [4] | Papp at 5000 µM [5] [×10⁻⁶ cm/s] | K [6] | K [7] | logD [8]
Cc1cc(Nc2nc(CC(C)NC3CC(C)(C)NC(C)(C)C3)ns2)no1 (configuration not stated) | 108 | 14.1 (≈ 5340 µg/mL) | 3.7 | 3.4 | -0.426 | 31.7 | 258.6 |  | 
CC(Cc1nsc(Nc2ccc(Cl)cc2)n1)NC1CC(C)(C)NC(C)(C)C1 (configuration not stated) | 172 | 3.72 (≈ 1520 µg/mL) | 14.1 | 8.6 | 0.262 | 21.9 | 73 | 1.22 ×10⁴ No_unit | 
CC(O)Cc1nsc(Nc2ccc(Cl)c(Cl)c2)n1 (configuration not stated) | 51 |  |  |  | 2.79 |  | 0.17 | 610 | 
Cc1ccc(Nc2nc(CC(C)NC3CC(C)(C)NC(C)(C)C3)ns2)cc1 (configuration not stated) | 128 | 8.37 (≈ 3240 µg/mL) | 22.8 | 12.2 | 0.82 | 26.3 | 89.3 | 4.44 ×10⁴ No_unit | 
CC(O)Cc1nsc(Nc2ccc(F)cc2)n1 (configuration not stated) | 88 | 3.4 (≈ 861 µg/mL) |  |  | 2.5 |  | 0.32 | 316 | 
Cc1ccc(Nc2nc(CC(C)NC3CC(C)(C)NC(C)(C)C3)ns2)cc1Cl (configuration not stated) | 214 | 5.57 (≈ 2350 µg/mL) | 39.5 | 13.5 | 1.04 | 20.6 | 20.6 | 7.31 ×10⁴ No_unit | 0.0031
CSc1cccc(Nc2nc(CC(C)O)ns2)c1 (configuration not stated) | 86.7 |  |  |  | 1.97 |  | 0.48 | 94 | 
Cc1ccc(Cl)cc1Nc1nc(CC(C)O)ns1 (configuration not stated) | 88 | 0.445 (≈ 126 µg/mL) |  |  | 3.02 |  | 0.56 |  | 
CSc1cccc(Nc2nc(CC(C)NC3CC(C)(C)NC(C)(C)C3)ns2)c1 (configuration not stated) | 117 | 12 (≈ 5040 µg/mL) | 18.2 | 10.1 | 0.643 | 22.8 | 92.9 | 2.92 ×10⁴ No_unit | 
COc1ccc(Nc2nc(CC(C)O)ns2)cc1 (configuration not stated) | 108 | 3.04 (≈ 807 µg/mL) |  |  | 2.31 |  | 0.58 | 205 | 
CC(Cc1nsc(NC2CC2)n1)NC1CC(C)(C)NC(C)(C)C1 (configuration not stated) | 86 | 310 (≈ 105000 µg/mL) | 6.8 | 5.4 | 0.0828 | 27.6 | 655.5 | 3.19 ×10³ No_unit | 
CC(Cc1nsc(Nc2ccc(Br)cc2)n1)NC1CC(C)(C)NC(C)(C)C1 (configuration not stated) | 82 | 3.49 (≈ 1580 µg/mL) | 9.5 | 6.5 | 0.31 | 25.8 | 85 | 1.36 ×10⁴ No_unit | 
CC(Cc1nsc(Nc2ccc(F)cc2)n1)NC1CC(C)(C)NC(C)(C)C1 (configuration not stated) | 112 | 18.2 (≈ 7130 µg/mL) | 18.6 | 8.7 | 0.881 | 16.3 | 158 | 5.06 ×10⁴ No_unit | 
CC(O)Cc1nsc(Nc2ccc(Cl)cc2)n1 (configuration not stated) | 89 | 0.484 (≈ 130 µg/mL) |  |  | 2.58 |  | 0.46 | 380 | 
Cc1ccc(Nc2nc(CC(C)O)ns2)cc1Cl (configuration not stated) | 87 | 0.483 (≈ 137 µg/mL) |  |  | 3.02 |  | 1.68 | 1.038 ×10³ No_unit | 
CC(O)Cc1nsc(Nc2ccc(F)c(Cl)c2)n1 (configuration not stated) | 75 |  |  |  | 2.35 |  | 0.16 | 226 | 
Cc1ccc(Nc2nc(CC(C)O)ns2)cc1 (configuration not stated) | 85 | 2.19 (≈ 546 µg/mL) |  |  | 2.65 |  | 0.31 | 445 | 
Cc1cc(Nc2nc(CC(C)O)ns2)no1 (configuration not stated) | 109 |  |  |  | 1.65 |  | 0.18 | 45 | 
CC(Cc1nsc(Nc2ccc(F)c(Cl)c2)n1)NC1CC(C)(C)NC(C)(C)C1 (configuration not stated) | 189 | 9.24 (≈ 3940 µg/mL) | 30.9 | 13.9 | 0.699 | 25.4 | 42 | 3.25 ×10⁴ No_unit | 
Cc1ccc(Cl)cc1Nc1nc(CC(C)NC2CC(C)(C)NC(C)(C)C2)ns1 (configuration not stated) | 177 | 4.86 (≈ 2050 µg/mL) | 26.9 | 14.4 | 0.839 | 30.8 | 112.8 | 4.56 ×10⁴ No_unit | 
CC(Cc1nsc(Nc2ccc(Cl)c(Cl)c2)n1)NC1CC(C)(C)NC(C)(C)C1 (configuration not stated) | 305 | 7.45 (≈ 3300 µg/mL) | 26.1 | 9.8 | 1.1 | 15.7 | 72.3 |  | 
